Data set [1] can be described thus: Half life in Lewis rat collagen-induced arthritis model at 3 to 30 mg/kg, po after 15 days. The data set is classed as ADME, organism-based. Details: dose 3-30 mg/kg, route oral. As to conditions: in vivo.
A short description of data set [2]: Tmax in Lewis rat collagen-induced arthritis model at 3 to 30 mg/kg, po after 15 days. The following applies: in vivo. In kind it is ADME, organism-based. Details: dose 3-30 mg/kg, route oral.
Data set [3] has as its system Rattus norvegicus. Description: Antiinflammatory activity in Lewis rat collagen-induced arthritis model assessed as reduction of bone resorption at 30 mg/kg, po administered for 15 days. Details: dose 30 mg/kg. The data set is classed as functional, organism-based. The method, boiled down: (§1)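 Female Lewis rats received collagen injected at the tail base, and disease developed over 14 d. Responding rats (groups of n = 10) were then dosed orally once daily for the next 15 d. Ankle/paw diameter was measured throughout the live phase and summarised as AUC. Hindpaw histology was scored blind from 0 (normal) to 5 (vehicle-level). Statistics used Student's t test vs vehicle, p < 0.01.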

Data set [4] concerns Rattus norvegicus. Put plainly: Antiinflammatory activity in Lewis rat collagen-induced arthritis model assessed as reduction of cartilage damage at 30 mg/kg, po administered for 15 days. The data set is classed as functional, organism-based. The arrangement: dose 30 mg/kg. In a few lines:
as §1

Data set [5] concerns Rattus norvegicus. Put plainly: Antiinflammatory activity in Lewis rat collagen-induced arthritis model assessed as reduction of pannus at 30 mg/kg, po administered for 15 days. In kind it is functional, organism-based. Details: dose 30 mg/kg. The method, boiled down: as §1
In data set [6] the test system is Rattus norvegicus. Put plainly: Antiinflammatory activity in Lewis rat collagen-induced arthritis model assessed as reduction of joint inflammation at 30 mg/kg, po administered for 15 days. In kind it is functional, organism-based. The arrangement: dose 30 mg/kg. The method, boiled down:
as §1

Data set [7] has as its system Rattus norvegicus. Description: Antiinflammatory activity in po dosed Lewis rat collagen-induced arthritis model assessed as reduction in ankle diameter administered for 15 days measured during compound dosing. In kind it is functional, organism-based. In a few lines: as §1
Data set [8] has as its system Rattus norvegicus. Put plainly: Antiinflammatory activity in po dosed Sprague-Dawley rat assessed as inhibition of carrageenan-induced IL-1beta secretion incubated for 2 hrs prior to carrageenan challenge measured after 5 hrs by ELISA. In kind it is functional. The method, boiled down: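 Male Sprague-Dawley rats (n = 5/group) were dosed at t = 0, and carrageenan was injected into the rear footpad at 2 h. At 5 h the animals were euthanised and the hindpaws weighed to measure edema. Paw exudate was assayed for IL-1β by ELISA.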

In data set [9] the test system is Rattus norvegicus. Put plainly: Antiinflammatory activity in po dosed Sprague-Dawley rat assessed as inhibition of carrageenan-induced paw edema incubated for 2 hrs prior to carrageenan challenge measured after 5 hrs […]. In kind it is functional.
A short description of data set [10]: AUC in Sprague-Dawley rat at 3 mg/kg, po. In kind it is ADME, organism-based. Details: dose 3 mg/kg, route oral. As to conditions: plasma. The method, boiled down:
(§2)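 Cannulated male Sprague-Dawley rats, fasted overnight, given a single 3 mpk dose at t = 0. The iv vehicle was 20% microemulsion/80% DI water and the po vehicle CMC/tween in DI water. Plasma was analysed for parent compound by LC/MS-MS, and exposure, half-life, Vd, clearance and bioavailability were calculated.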

Data set [11] can be described thus: AUC in Sprague-Dawley rat at 3 mg/kg, iv. In kind it is ADME, organism-based. The arrangement: dose 3 mg/kg, route intravenous. The following applies: plasma. The method, boiled down:
as §2

The nature of data set [12]: Clearance in Sprague-Dawley rat at 3 mg/kg, iv. The data set is classed as ADME, organism-based. Details: dose 3 mg/kg, route intravenous. As to conditions: in vivo. The method, boiled down: as §2
Data set [13] in a line: Oral bioavailability in Sprague-Dawley rat at 3 mg/kg. In kind it is ADME, organism-based. The following applies: in vivo. In a few lines: as §2
The nature of data set [14]: Volume of distribution in Sprague-Dawley rat at 3 mg/kg, iv. The data set is classed as ADME, organism-based. As to conditions: in vivo. Details: dose 3 mg/kg, route intravenous. The method, boiled down: as §2
A short description of data set [15]: Half life in Sprague-Dawley rat at 3 mg/kg, iv. In kind it is ADME, organism-based. The arrangement: dose 3 mg/kg, route intravenous. As to conditions: in vivo. The method, boiled down: as §2
Data set [16] deals with T1, Glucocorticoid receptor (Homo sapiens) (UniProt P04150).
T1 sequence (whole entry): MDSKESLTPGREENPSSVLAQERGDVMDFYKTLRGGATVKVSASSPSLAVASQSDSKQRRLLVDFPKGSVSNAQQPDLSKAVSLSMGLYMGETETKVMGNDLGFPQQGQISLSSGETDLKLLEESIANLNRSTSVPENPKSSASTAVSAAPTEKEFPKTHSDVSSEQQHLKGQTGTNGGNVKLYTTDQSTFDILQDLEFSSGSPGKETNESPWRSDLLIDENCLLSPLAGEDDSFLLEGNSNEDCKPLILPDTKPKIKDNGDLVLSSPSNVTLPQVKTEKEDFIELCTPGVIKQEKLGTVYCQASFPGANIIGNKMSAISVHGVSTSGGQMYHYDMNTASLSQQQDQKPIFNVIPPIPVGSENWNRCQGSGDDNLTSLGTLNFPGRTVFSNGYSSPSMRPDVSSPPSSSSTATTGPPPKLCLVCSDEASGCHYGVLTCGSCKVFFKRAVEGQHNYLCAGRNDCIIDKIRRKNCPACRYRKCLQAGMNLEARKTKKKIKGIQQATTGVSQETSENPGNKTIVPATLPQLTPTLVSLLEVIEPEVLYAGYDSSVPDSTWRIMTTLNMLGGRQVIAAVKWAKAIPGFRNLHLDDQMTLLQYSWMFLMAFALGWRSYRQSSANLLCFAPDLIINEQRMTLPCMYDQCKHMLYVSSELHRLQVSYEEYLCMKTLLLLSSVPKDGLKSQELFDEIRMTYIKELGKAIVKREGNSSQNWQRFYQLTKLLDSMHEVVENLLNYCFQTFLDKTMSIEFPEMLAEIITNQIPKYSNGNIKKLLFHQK
Description: Transactivation of human glucocorticoid receptor expressed in HEK293 cells at 10 uM after 24 hrs by luciferase reporter gene assay relative to control. The data set is classed as cell-based. In a few lines:
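HEK293 cells were transfected in DMEM with 5% charcoal-stripped FBS, using a CMV-hGR plasmid and a luciferase reporter driven by 2×GRE plus the TK promoter. After overnight incubation, cells were replated and exposed to compound for 24 h, then lysed for luciferase readout.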

For data set [17], the target named is T2, Androgen receptor (Homo sapiens, UniProt P10275).
T2 sequence (P10275 whole entry): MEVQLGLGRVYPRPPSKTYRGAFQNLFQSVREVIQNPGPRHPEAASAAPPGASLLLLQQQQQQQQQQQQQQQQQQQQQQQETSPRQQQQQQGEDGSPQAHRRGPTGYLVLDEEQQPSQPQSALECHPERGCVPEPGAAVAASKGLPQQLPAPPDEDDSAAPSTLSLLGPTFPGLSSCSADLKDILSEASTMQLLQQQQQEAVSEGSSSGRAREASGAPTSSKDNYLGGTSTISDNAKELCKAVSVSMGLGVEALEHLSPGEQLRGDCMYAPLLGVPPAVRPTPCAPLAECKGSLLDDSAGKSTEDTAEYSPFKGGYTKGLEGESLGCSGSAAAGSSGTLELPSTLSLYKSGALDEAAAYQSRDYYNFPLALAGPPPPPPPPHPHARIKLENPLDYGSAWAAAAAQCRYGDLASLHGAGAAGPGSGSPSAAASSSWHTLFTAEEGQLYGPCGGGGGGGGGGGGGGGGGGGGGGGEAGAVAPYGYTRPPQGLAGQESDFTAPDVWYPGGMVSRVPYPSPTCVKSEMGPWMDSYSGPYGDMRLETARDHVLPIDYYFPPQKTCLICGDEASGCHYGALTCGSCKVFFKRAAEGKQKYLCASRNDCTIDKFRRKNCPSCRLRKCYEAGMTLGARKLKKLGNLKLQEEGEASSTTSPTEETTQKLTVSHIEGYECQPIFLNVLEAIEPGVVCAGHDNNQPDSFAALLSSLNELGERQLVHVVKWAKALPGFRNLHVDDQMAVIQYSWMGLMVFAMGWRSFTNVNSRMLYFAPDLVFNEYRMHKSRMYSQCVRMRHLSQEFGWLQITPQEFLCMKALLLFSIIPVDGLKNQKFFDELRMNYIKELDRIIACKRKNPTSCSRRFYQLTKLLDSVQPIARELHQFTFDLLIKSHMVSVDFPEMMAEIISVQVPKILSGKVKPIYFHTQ
Description: Displacement of [3H]-methyltrienolone from human androgen receptor expressed in HEK293 cells. In kind it is cell-based.

SMILES strings stand for the structures. pKi: −log10 of the molar value. Activity calls are given as the source filed them. No cut-off for these calls is given here.

Regarding `CC/C(=C1\c2ccccc2OCc2cccc(OC)c21)c1cccc(NS(C)(=O)=O)c1`, the half-life in data set [1] and in [15] was 84 min in each case. Also, the Tmax in [2] was 1 h. Moreover, the outcome in data set [3], in [4], in data set [5] and in data set [6] was Active. Moreover, in data set [7], the Activity entry is “Dose-dependent effect”. Besides, the ED50 in [8] turned out to be 1.7 mg/kg; in data set [9], 2.8 mg/kg. For the same compound, the AUC in data set [10] was 1300 ng·h/mL; in data set [11], 1490 ng·h/mL. Also, the clearance in [12] was determined as 56 mL/min/kg. The bioavailability in [13] was found to be 100%. The Vd in data set [14] came out at 7 L/kg. Also, in [16], the Efficacy was 53%. Also, in [17], the pKi was 6.62.

`CC/C(=C1/c2ccccc2COc2ccccc21)c1cccc(NS(C)(=O)=O)c1`: the pKi in data set [17] is 8.01.

In turn, `CS(=O)(=O)Nc1cccc(C=C2c3ccccc3CCc3ccccc32)c1` showed a pKi in [17] of 6.38.

Regarding `C/C(=C1/c2ccccc2COc2ccccc21)c1cccc(NS(C)(=O)=O)c1`, the pKi in [17] is 8.22.

Source of the values: ChEMBL document CHEMBL3120138, “Glucocorticoid receptor modulators informed by crystallography lead to a new rationale for receptor selectivity, function, and implications for structure-based design” (J Med Chem, 2014).
